Measurements from different studies.
Read-out: cell growth or viability

CCC1(OC(=O)C(C)c2ccc3cc(OC)ccc3c2)C(=O)OCc2c1cc1n(c2=O)Cc2cc3cc4c(cc3nc2-1)OCO4 (stereo not shown)
IC50 (HeLa; MTT): 2180 nM

C[C@H]1CCC/C=C/[C@@H]2C[C@H](O)C[C@H]2[C@H](O)/C=C/C(=O)O1
EC50 (HeLa; ATP luminescence): 40 nM

C[S@@+]([O-])CCCCN=C=S
IC50 (Hepa-1c1c7; crystal violet; 48 h): 16700 nM

COc1ccc(NC(=O)CC(Nc2ccc(OC)cc2)c2ccc3c(c2)C=CC(C)(C)O3)cc1 (stereo not shown)
viability (rat Primary cortical neuron; MTT; 1 µM, 12 h): > 80%

COc1cc2c3c(n(CCCNCCO)c(=O)c2cc1OC)-c1cc2c(cc1C3=O)OCO2
GI50 (UACC-62; SRB): 30 nM

C[C@H]1CN(c2ccncc2NC(=O)c2ccc(F)c(-c3c(F)cccc3F)n2)C[C@@H](N)[C@@H]1O
GI50 (KMS-11; thymidine uptake): 123 nM

CC1(C)C=Cc2cc(/C=C/C(=O)Oc3ccccc3)ccc2O1
viability (rat Primary cortical neuron; MTT; 1 µM, 12 h): 81%

O=C(Cc1ccc2ccccc2c1)N[C@@H](Cc1ccccc1)C(=O)N[C@H](Cc1ccccc1)C(=O)N[C@H](Cc1ccc(OP(=O)(O)O)cc1)C(=O)O
IC50 (HeLa; MTT; 48 h): 500000 nM

CC1(C)C=Cc2cc(/C=C/C(=O)N3CCN(c4ccc(O)cc4)CC3)ccc2O1
viability (rat Primary cortical neuron; MTT; 1 µM, 12 h): 98%

CN[C@@H]1C[C@H]2O[C@@](C)([C@@H]1OC)n1c3ccccc3c3c4c(c5c6ccccc6n2c5c31)C(=O)NC4
GI50 (U2OS): 26 nM
